Results: PMC12018814 (Plant Biotechnology Journal, 2025)

Test system: Ach15909
Assay: HPLC of salidroside formed
Type: biochemical, Astilbe chinensis
Conditions: 2 mM UDP-glucose, 0.05-2.0 mM tyrosol, 50 mM PB pH 8.0, 37 °C, 30 min
Procedure, shortened: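 Recombinant A. chinensis UGT was expressed in E. coli Rosetta 2 (DE3), Ni-NTA purified with an imidazole gradient, exchanged into PBS pH 7.4, and quantified by BCA. Reactions were started by adding protein and quenched for C18 HPLC (0.1% formic acid water/acetonitrile gradient, 275 nm). Salidroside was quantified against an external standard curve, in triplicate, with kinetic parameters from non-linear fitting.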

Km: 740 ± 200 µM
Structure (SMILES): OCCc1ccc(O)cc1 [compound 1, tyrosol]
